Laboratory results published in ChEMBL document CHEMBL4038304, “Chiral Indolylarylsulfone Non-Nucleoside Reverse Transcriptase Inhibitors as New Potent and Broad Spectrum Anti-HIV-1 Agents” (J Med Chem, 2017).

Test system: Human immunodeficiency virus 1
Assay: Ratio of EC50 for HIV-1 harboring reverse transcriptase K103N mutant infected in human MT4 cells to EC50 for HIV1 NL4-3 infected in human MT4 cells
Assay type: functional
Conditions: not given
Procedure, shortened: (§1)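 Fold change calculated as EC50 against the stated resistant mutant HIV-1 strain divided by EC50 against wild-type NL4-3. Both EC50s come from MTT read-out of virus-induced death in MT-4 cells, mean of two to three independent experiments each in triplicate.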

Compound	Ratio EC50
Cc1cc(C)cc(S(=O)(=O)c2c(C(=O)NC(C)c3ccccc3F)[nH]c3ccc(Cl)cc23)c1 (racemic)	1
Cc1cc(C)cc(S(=O)(=O)c2c(C(=O)NCC(=O)NCc3ccccc3F)[nH]c3ccc(Cl)cc23)c1	1894
Cc1cc(C)cc(S(=O)(=O)c2c(C(=O)NCc3n[nH]c4ccccc34)[nH]c3ccc(Cl)cc23)c1	1

Test system: Human immunodeficiency virus 1
Assay: Ratio of EC50 for HIV-1 harboring reverse transcriptase Y181C mutant infected in human MT4 cells to EC50 for HIV1 NL4-3 infected in human MT4 cells
Assay type: functional
Conditions: not given
Procedure, shortened: as §1

Compound	Ratio EC50
Cc1cc(C)cc(S(=O)(=O)c2c(C(=O)NC(C)c3ccccc3F)[nH]c3ccc(Cl)cc23)c1 (racemic)	>147
Cc1cc(C)cc(S(=O)(=O)c2c(C(=O)NCC(=O)NCc3ccccc3F)[nH]c3ccc(Cl)cc23)c1	1.9
Cc1cc(C)cc(S(=O)(=O)c2c(C(=O)NCc3n[nH]c4ccccc34)[nH]c3ccc(Cl)cc23)c1	1

Target: Human immunodeficiency virus type 1 reverse transcriptase (Human immunodeficiency virus 1, UniProt Q72547, K103N)
Assay: Inhibition of HIV1 reverse transcriptase p66 K103N mutant associated RNA dependent DNA polymerase activity expressed in Escherichia coli assessed as reduction in [3H]dTTP incorporation using poly(rA)/oligo(dT) as template/primer by scintillation counting analysis
Conditions: not given

Compound	IC50 [µM]
Cc1cc(C)cc(S(=O)(=O)c2c(C(=O)N[C@H](C)C(=O)NCc3ccncn3)[nH]c3ccc(Cl)cc23)c1	19.9
Cc1cc(C)cc(S(=O)(=O)c2c(C(=O)N[C@@H](C)C(=O)NCc3ccncn3)[nH]c3ccc(Cl)cc23)c1	2.86
Cc1cc(C)cc(S(=O)(=O)c2c(C(=O)N[C@H](C)C(=O)N[C@@H](C)c3ccncc3)[nH]c3ccc(Cl)cc23)c1	3.55

Test system: Human immunodeficiency virus 1
Assay: Antiviral activity against HIV1 harboring reverse transcriptase Y181C mutant infected in human […] cells assessed as protection against virus-induced cytopathic effect measured on day 5 post infection by MTT assay
Assay type: functional, cell-based
Conditions: Human immunodeficiency virus 1, 120 h

Compound	EC50 [µM]
Cc1cc(C)cc(S(=O)(=O)c2c(C(=O)N[C@H](C)C(=O)NCc3ccncn3)[nH]c3ccc(Cl)cc23)c1	0.171
Cc1cc(C)cc(S(=O)(=O)c2c(C(=O)N[C@@H](C)C(=O)NCc3ccncn3)[nH]c3ccc(Cl)cc23)c1	0.0006
Cc1cc(C)cc(S(=O)(=O)c2c(C(=O)N[C@H](C)C(=O)N[C@@H](C)c3ccncc3)[nH]c3ccc(Cl)cc23)c1	0.668
Cc1cc(C)cc(S(=O)(=O)c2c(C(=O)NC(C)c3ccccc3F)[nH]c3ccc(Cl)cc23)c1 (racemic)	0.103
Cc1cc(C)cc(S(=O)(=O)c2c(C(=O)NCC(=O)NCc3ccccc3F)[nH]c3ccc(Cl)cc23)c1	0.0013
Cc1cc(C#N)cc(C)c1Oc1nc(Nc2ccc(C#N)cc2)nc(N)c1Br [ETRAVIRINE]	0.018
Cc1cc(C)cc(S(=O)(=O)c2c(C(=O)NCc3n[nH]c4ccccc34)[nH]c3ccc(Cl)cc23)c1	0.0006

Test system: Human immunodeficiency virus 1
Assay: Antiviral activity against HIV1 NL4-3 infected in human […] cells assessed as protection against virus-induced cytopathic effect measured on day 5 post infection by MTT assay
Assay type: functional, cell-based
Conditions: Human immunodeficiency virus 1, NL4-3, 120 h
Procedure, shortened: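 Values are means of two to three independent experiments, each run in triplicate. The lowest detectable concentration is reported where activity fell below the assay limit.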

Compound	EC50 [µM]
Cc1cc(C)cc(S(=O)(=O)c2c(C(=O)N[C@H](C)C(=O)NCc3ccncn3)[nH]c3ccc(Cl)cc23)c1	0.0006
Cc1cc(C)cc(S(=O)(=O)c2c(C(=O)N[C@@H](C)C(=O)NCc3ccncn3)[nH]c3ccc(Cl)cc23)c1	0.0006
Cc1cc(C)cc(S(=O)(=O)c2c(C(=O)N[C@H](C)C(=O)N[C@@H](C)c3ccncc3)[nH]c3ccc(Cl)cc23)c1	0.0019
Cc1cc(C)cc(S(=O)(=O)c2c(C(=O)NC(C)c3ccccc3F)[nH]c3ccc(Cl)cc23)c1 (racemic)	0.0007
Cc1cc(C)cc(S(=O)(=O)c2c(C(=O)NCC(=O)NCc3ccccc3F)[nH]c3ccc(Cl)cc23)c1	0.0006
Cc1cc(C#N)cc(C)c1Oc1nc(Nc2ccc(C#N)cc2)nc(N)c1Br [ETRAVIRINE]	0.0161
Cc1cc(C)cc(S(=O)(=O)c2c(C(=O)NCc3n[nH]c4ccccc34)[nH]c3ccc(Cl)cc23)c1	0.0006

Test system: Human immunodeficiency virus 1
Assay: Antiviral activity against HIV1 harboring reverse transcriptase Y188L mutant infected in human […] cells assessed as protection against virus-induced cytopathic effect measured on day 5 post infection by MTT assay
Assay type: functional, cell-based
Conditions: Human immunodeficiency virus 1, 120 h

Compound	EC50 [µM]
Cc1cc(C)cc(S(=O)(=O)c2c(C(=O)N[C@H](C)C(=O)NCc3ccncn3)[nH]c3ccc(Cl)cc23)c1	5.74
Cc1cc(C)cc(S(=O)(=O)c2c(C(=O)N[C@@H](C)C(=O)NCc3ccncn3)[nH]c3ccc(Cl)cc23)c1	0.38
Cc1cc(C)cc(S(=O)(=O)c2c(C(=O)N[C@H](C)C(=O)N[C@@H](C)c3ccncc3)[nH]c3ccc(Cl)cc23)c1	> 28.5
Cc1cc(C)cc(S(=O)(=O)c2c(C(=O)NC(C)c3ccccc3F)[nH]c3ccc(Cl)cc23)c1 (racemic)	0.969
Cc1cc(C)cc(S(=O)(=O)c2c(C(=O)NCC(=O)NCc3ccccc3F)[nH]c3ccc(Cl)cc23)c1	6.16
Cc1cc(C)cc(S(=O)(=O)c2c(C(=O)NCc3n[nH]c4ccccc34)[nH]c3ccc(Cl)cc23)c1	0.142

Test system: not listed separately
Assay: Cytotoxicity against human MT4 cells assessed as cell viability by MTT assay
Assay type: cell-based
Conditions: not given
Procedure, shortened: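 Uninfected MT-4 cells scored for viability by MTT. […] Values are means of two to three independent experiments, each run in triplicate.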

Compound	CC50 [µM]
Cc1cc(C)cc(S(=O)(=O)c2c(C(=O)NC(C)c3ccccc3F)[nH]c3ccc(Cl)cc23)c1 (racemic)	> 51.5
Cc1cc(C)cc(S(=O)(=O)c2c(C(=O)NCC(=O)NCc3ccccc3F)[nH]c3ccc(Cl)cc23)c1	> 47.3
Cc1cc(C#N)cc(C)c1Oc1nc(Nc2ccc(C#N)cc2)nc(N)c1Br [ETRAVIRINE]	> 23
Cc1cc(C)cc(S(=O)(=O)c2c(C(=O)NCc3n[nH]c4ccccc34)[nH]c3ccc(Cl)cc23)c1	> 50.7

Test system: Human immunodeficiency virus 1
Assay: Antiviral activity against HIV1 harboring reverse transcriptase K103N /[…] double mutant infected in human […] cells assessed as protection against virus-induced cytopathic effect measured on day 5 post infection by MTT assay
Assay type: functional, cell-based
Conditions: Human immunodeficiency virus 1, 120 h

Compound	EC50 [µM]
Cc1cc(C)cc(S(=O)(=O)c2c(C(=O)N[C@H](C)C(=O)NCc3ccncn3)[nH]c3ccc(Cl)cc23)c1	> 24.5
Cc1cc(C)cc(S(=O)(=O)c2c(C(=O)N[C@@H](C)C(=O)NCc3ccncn3)[nH]c3ccc(Cl)cc23)c1	0.779
Cc1cc(C)cc(S(=O)(=O)c2c(C(=O)N[C@H](C)C(=O)N[C@@H](C)c3ccncc3)[nH]c3ccc(Cl)cc23)c1	19.3
Cc1cc(C)cc(S(=O)(=O)c2c(C(=O)NC(C)c3ccccc3F)[nH]c3ccc(Cl)cc23)c1 (racemic)	3.96
Cc1cc(C)cc(S(=O)(=O)c2c(C(=O)NCC(=O)NCc3ccccc3F)[nH]c3ccc(Cl)cc23)c1	> 47.3
Cc1cc(C#N)cc(C)c1Oc1nc(Nc2ccc(C#N)cc2)nc(N)c1Br [ETRAVIRINE]	0.0046
Cc1cc(C)cc(S(=O)(=O)c2c(C(=O)NCc3n[nH]c4ccccc34)[nH]c3ccc(Cl)cc23)c1	0.548

Test system: Human immunodeficiency virus 1
Assay: Ratio of EC50 for HIV-1 harboring reverse transcriptase K103N/[…] double mutant infected in human MT4 cells to EC50 for HIV1 NL4-3 infected in human MT4 cells
Assay type: functional
Conditions: not given
Procedure, shortened: as §1

Compound	Ratio EC50
Cc1cc(C)cc(S(=O)(=O)c2c(C(=O)NC(C)c3ccccc3F)[nH]c3ccc(Cl)cc23)c1 (racemic)	>5656
Cc1cc(C)cc(S(=O)(=O)c2c(C(=O)NCC(=O)NCc3ccccc3F)[nH]c3ccc(Cl)cc23)c1	>72248
Cc1cc(C)cc(S(=O)(=O)c2c(C(=O)NCc3n[nH]c4ccccc34)[nH]c3ccc(Cl)cc23)c1	913

Test system: Human immunodeficiency virus 1
Assay: Antiviral activity against HIV1 harboring reverse transcriptase K103N mutant infected in human […] cells assessed as protection against virus-induced cytopathic effect measured on day 5 post infection by MTT assay
Assay type: functional, cell-based
Conditions: Human immunodeficiency virus 1, 120 h

Compound	EC50 [µM]
Cc1cc(C)cc(S(=O)(=O)c2c(C(=O)N[C@H](C)C(=O)NCc3ccncn3)[nH]c3ccc(Cl)cc23)c1	0.076
Cc1cc(C)cc(S(=O)(=O)c2c(C(=O)N[C@@H](C)C(=O)NCc3ccncn3)[nH]c3ccc(Cl)cc23)c1	0.0006
Cc1cc(C)cc(S(=O)(=O)c2c(C(=O)N[C@H](C)C(=O)N[C@@H](C)c3ccncc3)[nH]c3ccc(Cl)cc23)c1	0.204
Cc1cc(C)cc(S(=O)(=O)c2c(C(=O)NC(C)c3ccccc3F)[nH]c3ccc(Cl)cc23)c1 (racemic)	0.0007
Cc1cc(C)cc(S(=O)(=O)c2c(C(=O)NCC(=O)NCc3ccccc3F)[nH]c3ccc(Cl)cc23)c1	1.33
Cc1cc(C#N)cc(C)c1Oc1nc(Nc2ccc(C#N)cc2)nc(N)c1Br [ETRAVIRINE]	0.0007
Cc1cc(C)cc(S(=O)(=O)c2c(C(=O)NCc3n[nH]c4ccccc34)[nH]c3ccc(Cl)cc23)c1	0.0006

Target: Human immunodeficiency virus type 1 reverse transcriptase (Human immunodeficiency virus 1, UniProt Q72547)
Assay: Inhibition of HIV1 NL4-3 reverse transcriptase His-tagged p66/p51 associated RNA dependent DNA polymerase activity expressed in Escherichia coli assessed as reduction in [3H]dTTP incorporation using poly(rA)/oligo(dT) as template/primer by scintillation counting analysis
Conditions: not given

Compound	IC50 [µM]
Cc1cc(C)cc(S(=O)(=O)c2c(C(=O)N[C@H](C)C(=O)NCc3ccncn3)[nH]c3ccc(Cl)cc23)c1	1.8
Cc1cc(C)cc(S(=O)(=O)c2c(C(=O)N[C@@H](C)C(=O)NCc3ccncn3)[nH]c3ccc(Cl)cc23)c1	0.47
Cc1cc(C)cc(S(=O)(=O)c2c(C(=O)N[C@H](C)C(=O)N[C@@H](C)c3ccncc3)[nH]c3ccc(Cl)cc23)c1	1.19

Target: Human immunodeficiency virus type 1 reverse transcriptase (Human immunodeficiency virus 1, UniProt Q72547, Y181I)
Assay: Inhibition of HIV1 reverse transcriptase p66 Y181I mutant associated RNA dependent DNA polymerase activity expressed in Escherichia coli assessed as reduction in [3H]dTTP incorporation using poly(rA)/oligo(dT) as template/primer by scintillation counting analysis
Conditions: not given

Compound	IC50 [µM]
Cc1cc(C)cc(S(=O)(=O)c2c(C(=O)N[C@H](C)C(=O)NCc3ccncn3)[nH]c3ccc(Cl)cc23)c1	3.35
Cc1cc(C)cc(S(=O)(=O)c2c(C(=O)N[C@@H](C)C(=O)NCc3ccncn3)[nH]c3ccc(Cl)cc23)c1	3.14
Cc1cc(C)cc(S(=O)(=O)c2c(C(=O)N[C@H](C)C(=O)N[C@@H](C)c3ccncc3)[nH]c3ccc(Cl)cc23)c1	9.51

Test system: not listed separately
Assay: Inhibition of HIV1 reverse transcriptase p66 K103N/[…] double mutant associated RNA dependent DNA polymerase activity expressed in Escherichia coli assessed as reduction in [3H]dTTP incorporation using poly(rA)/oligo(dT) as template/primer by scintillation counting analysis
Set-up: species or system Human immunodeficiency virus 1
Conditions: not given

Compound	IC50 [µM]
Cc1cc(C)cc(S(=O)(=O)c2c(C(=O)N[C@@H](C)C(=O)NCc3ccncn3)[nH]c3ccc(Cl)cc23)c1	14.3
Cc1cc(C)cc(S(=O)(=O)c2c(C(=O)N[C@H](C)C(=O)N[C@@H](C)c3ccncc3)[nH]c3ccc(Cl)cc23)c1	8.42
Cc1cc(C#N)cc(C)c1Oc1nc(Nc2ccc(C#N)cc2)nc(N)c1Br [ETRAVIRINE]	0.097

Test system: Human immunodeficiency virus 1
Assay: Ratio of EC50 for HIV-1 harboring reverse transcriptase Y188L mutant infected in human MT4 cells to EC50 for HIV1 NL4-3 infected in human MT4 cells
Assay type: functional
Conditions: not given
Procedure, shortened: as §1

Compound	Ratio EC50
Cc1cc(C)cc(S(=O)(=O)c2c(C(=O)NC(C)c3ccccc3F)[nH]c3ccc(Cl)cc23)c1 (racemic)	>1384
Cc1cc(C)cc(S(=O)(=O)c2c(C(=O)NCC(=O)NCc3ccccc3F)[nH]c3ccc(Cl)cc23)c1	10258
Cc1cc(C)cc(S(=O)(=O)c2c(C(=O)NCc3n[nH]c4ccccc34)[nH]c3ccc(Cl)cc23)c1	237

Test system: not listed separately
Assay: Selectivity index, ratio of CC50 for human MT4 cells to EC50 for HIV1 NL4-3 infected in human MT4 cells
Assay type: toxicity, cell-based
Conditions: read-out: Ratio CC50/EC50
Procedure, shortened: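 SI computed as CC50/EC50, using the MTT-based CC50 in uninfected MT-4 cells and the MTT-based EC50 against HIV-1 NL4-3-induced cell death in MT-4 cells. Experiments were run in triplicate, two to three times.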

Compound	selectivity ratio
Cc1cc(C)cc(S(=O)(=O)c2c(C(=O)NC(C)c3ccccc3F)[nH]c3ccc(Cl)cc23)c1 (racemic)	> 73600
Cc1cc(C)cc(S(=O)(=O)c2c(C(=O)NCC(=O)NCc3ccccc3F)[nH]c3ccc(Cl)cc23)c1	> 78900
Cc1cc(C)cc(S(=O)(=O)c2c(C(=O)NCc3n[nH]c4ccccc34)[nH]c3ccc(Cl)cc23)c1	> 84500
